Measured values published in ChEMBL document CHEMBL1141320, “Antioxidant flavonoid glycosides from aerial parts of the fern Abacopteris penangiana” (J Nat Prod, 2007).
Active and inactive are the calls of the source. The calls are words filed in the database; no cut-off is given here.

Assay: Antioxidant activity assessed as ABTS radical scavenging activity after 15 mins by TEAC assay
Format: functional
How it was run: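 ABTS (7 mM in water) oxidized with potassium persulfate (2.45 mM final), kept dark at room temperature 16 h, diluted with water to A734 0.700 ± 0.003. Sample added to diluted ABTS•+ (0–20 µM final); A734 decrease read after 15 min. Triplicate, with solvent blanks. Percent inhibition plotted against concentration alongside Trolox standard; TEAC = Trolox concentration matching antioxidant potential of 1 mM sample.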

Row | SMILES | Activity
1 | COCc1c(O)c(C)c2c3c1O[C@@H]1O[C@H](CO)[C@@H](O)[C@H](O)[C@H]1O[C@@H]3C[C@@H](c1ccc(OC)cc1)O2 | 1.03 mM
2 | COCc1c(O)c(C)c2c3c1O[C@@H]1O[C@H](CO)[C@@H](O)[C@H](O)[C@H]1O[C@@H]3C[C@@H](c1ccc(O)cc1)O2 | 1.51 mM
3 | O=c1c(O[C@@H]2O[C@H](CO)[C@@H](O)[C@H](O)[C@H]2O)c(-c2ccc(O)c(O)c2)oc2cc(O)cc(O)c12 | 1.91 mM
4 | COc1ccc([C@@H]2C[C@H]3O[C@H]4[C@H](Oc5c(C)c(O)c(C)c(c53)O2)O[C@H](CO)[C@@H](O)[C@@H]4O)cc1 | 1.36 mM
5 | COc1ccc([C@@H]2C[C@@H]3O[C@H]4[C@H](Oc5c(C)c(O)c(C)c(c53)O2)O[C@H](CO)[C@@H](O)[C@@H]4O)cc1 | 1.1 mM
6 | COc1ccc([C@@H]2C[C@@H](O)c3c(O[C@@H]4O[C@H](CO)[C@@H](O)[C@H](O)[C@H]4O)c(C)c(O[C@@H]4O[C@H](CO)[C@@H](O)[C@H](O)[C@H]4O)c(C)c3O2)cc1 | inactive
7 | Cc1c(O[C@@H]2O[C@H](CO)[C@@H](O)[C@H](O)[C@H]2O)c(CO)c(O[C@@H]2O[C@H](CO)[C@@H](O)[C@H](O)[C@H]2O)c2c1O[C@H](c1ccc(O)cc1)C[C@H]2O | 1.17 mM
8 | O=c1c(O[C@@H]2O[C@H](CO)[C@@H](O)[C@H](O)[C@H]2O)c(-c2ccc(O)cc2)oc2cc(O)cc(O)c12 | 1.46 mM
9 | O=c1c(O)c(-c2ccc(O)c(O)c2)oc2cc(O)cc(O)c12 | 3.74 mM
10 | COc1ccc([C@@H]2C[C@H]3O[C@H]4[C@H](Oc5c(C)c(O[C@@H]6O[C@H](CO)[C@@H](O)[C@H](O)[C@H]6O)c(C)c(c53)O2)O[C@H](CO)[C@@H](O)[C@@H]4O)cc1 | inactive
11 | Cc1c(O)c(C)c2c3c1O[C@@H]1O[C@H](CO)[C@@H](O)[C@H](O)[C@H]1O[C@@H]3C[C@@H](c1ccc(O)cc1)O2 | 1.32 mM
12 | COc1ccc([C@@H]2C[C@@H](O)c3c(c(C)c(O[C@@H]4O[C@H](CO)[C@@H](O)[C@H](O)[C@H]4O)c(CO)c3O[C@@H]3O[C@H](CO)[C@@H](O)[C@H](O)[C@H]3O)O2)cc1 | inactive
13 | Cc1c(O)c(C)c2c3c1O[C@@H]1O[C@H](CO)[C@@H](O)[C@H](O)[C@H]1O[C@H]3C[C@@H](c1ccc(O)cc1)O2 | 1.44 mM
